# From ChEMBL document CHEMBL1136991, “Novel potent BRAF inhibitors: toward 1 nM compounds through optimization of the central phenyl ring” (J Med Chem, 2009)
# The source made the active and inactive calls. The rule behind the calls is not given here.
# Legend:
# [1] = Growth inhibition of human WM266.4 cells expressing BRAF V600E mutant after 5 days by SRB assay; format: functional; conditions: WM 266-4, 120 h
# Summary of the method: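 WM266.4 human melanoma cells, which are driven by mutant BRAF, were assayed for proliferation by sulforhodamine B (SRB) staining; the value is a GI50.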
# [2] = target: T1, Serine/threonine-protein kinase B-raf (Homo sapiens, UniProt P15056, V600E); test: Inhibition of BRAF V600E mutant-mediated ERK phosphorylation in human WM266.4 cells; format: cell-based
# Summary of the method: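 Cellular pathway read-out: ERK phosphorylation (pERK) was measured in WM266.4 melanoma cells and reported as an IC50.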
# [3] = target: T1, Serine/threonine-protein kinase B-raf; test: Inhibition of BRAF V600E mutant
# Summary of the method: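 Purified, isolated V600E BRAF enzyme assayed in vitro; potency reported as IC50.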
# WM1361 = test: Growth inhibition of human WM1361 cells expressing NRAS mutant after 5 days by SRB assay; format: functional, cell-based
# T1 sequence (P15056 2-766 V600E limits assumed): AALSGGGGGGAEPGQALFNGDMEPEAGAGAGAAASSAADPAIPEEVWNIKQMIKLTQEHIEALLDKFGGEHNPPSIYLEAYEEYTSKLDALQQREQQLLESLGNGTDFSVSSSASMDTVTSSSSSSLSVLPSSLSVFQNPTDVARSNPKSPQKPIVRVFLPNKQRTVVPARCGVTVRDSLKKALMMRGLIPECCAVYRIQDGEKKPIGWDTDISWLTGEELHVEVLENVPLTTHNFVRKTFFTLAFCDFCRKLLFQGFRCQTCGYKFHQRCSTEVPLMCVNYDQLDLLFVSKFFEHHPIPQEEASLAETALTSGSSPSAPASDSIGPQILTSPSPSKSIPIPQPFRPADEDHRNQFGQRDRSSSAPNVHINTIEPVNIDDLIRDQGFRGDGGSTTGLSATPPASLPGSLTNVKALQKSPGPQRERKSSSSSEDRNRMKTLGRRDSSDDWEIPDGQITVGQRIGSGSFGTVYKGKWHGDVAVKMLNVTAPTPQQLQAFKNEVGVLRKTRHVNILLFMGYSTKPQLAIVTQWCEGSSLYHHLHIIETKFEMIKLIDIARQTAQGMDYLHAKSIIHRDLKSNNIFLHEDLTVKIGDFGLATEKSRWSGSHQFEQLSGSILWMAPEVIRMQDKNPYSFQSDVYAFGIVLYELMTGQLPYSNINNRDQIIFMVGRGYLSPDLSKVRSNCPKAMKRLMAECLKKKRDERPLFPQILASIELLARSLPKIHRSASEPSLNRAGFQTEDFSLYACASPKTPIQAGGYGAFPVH
SMILES,GI50 [1],IC50 [2],IC50 [3],Activity (WM1361)
Cn1c(=O)[nH]c2nccc(Oc3ccc(NC(=O)c4cccc(SC(F)(F)F)c4)c4ccccc34)c21,7600 nM,18400 nM,4600 nM,
O=C(Nc1cccc(F)c1)Nc1ccc(Oc2ccnc3[nH]c(=O)[nH]c23)c2ccccc12,290 nM,214 nM,37 nM,
COc1cc(Oc2ccnc3[nH]c(=O)[nH]c23)ccc1NC(=O)Nc1ccc(Cl)c(C(F)(F)F)c1,,> 100000 nM,106 nM,
O=C(Nc1ccc(Oc2ccnc3[nH]c(=O)[nH]c23)cc1)Nc1ccc(Cl)c(C(F)(F)F)c1,4200 nM,2390 nM,,
CN(C)c1cc(Oc2ccnc3[nH]c(=O)[nH]c23)ccc1NC(=O)Nc1ccc(Cl)c(C(F)(F)F)c1,5340 nM,20700 nM,10000 nM,
O=C(Nc1cc(C(F)(F)F)ccc1N1CCOCC1)Nc1ccc(Oc2ccnc3[nH]c(=O)[nH]c23)c2ccccc12,291 nM,346 nM,14 nM,
Cn1c(=O)[nH]c2nccc(Oc3ccc(NC(=O)Nc4cccc(SC(F)(F)F)c4)c4ccccc34)c21,1200 nM,1460 nM,24 nM,
CSc1cc(Oc2ccnc3[nH]c(=O)[nH]c23)ccc1NC(=O)Nc1ccc(Cl)c(C(F)(F)F)c1,470 nM,610 nM,1 nM,
Cc1cc(NC(=O)Nc2ccc(Cl)c(C(F)(F)F)c2)ccc1Oc1ccnc2[nH]c(=O)[nH]c12,1790 nM,59000 nM,23 nM,
Cn1c(=O)[nH]c2nccc(Oc3ccc(NC(=O)Nc4ccc(Cl)c(C(F)(F)F)c4)c4ccccc34)c21,1040 nM,770 nM,23 nM,
O=C(Nc1ccc(Oc2ccnc3[nH]c(=O)[nH]c23)cc1F)Nc1cc(C(F)(F)F)ccc1F,1150 nM,1290 nM,7 nM,
O=C(Cc1cccc(OC(F)(F)F)c1)Nc1ccc(Oc2ccnc3[nH]c(=O)[nH]c23)c2ccccc12,3100 nM,> 100000 nM,> 10000 nM,
Cn1c(=O)[nH]c2c(Oc3ccc(NC(=O)Nc4cccc(C(C)(C)C)c4)c4ccccc34)ccnc21,> 100000 nM,46000 nM,430 nM,
O=C(Nc1ccc(Cl)c(C(F)(F)F)c1)Nc1ccc(Oc2ccnc3[nH]c(=O)[nH]c23)cc1-c1ccccc1,5100 nM,> 100000 nM,6500 nM,
O=C(Nc1ccc(Cl)c(C(F)(F)F)c1)Nc1ccc(Oc2ccnc3[nH]c(=O)[nH]c23)cc1C(F)(F)F,930 nM,3580 nM,22 nM,
O=C(Nc1ccc(Cl)c(C(F)(F)F)c1)Nc1ccc(Oc2ccnc3[nH]c(=O)[nH]c23)c2ccccc12,470 nM,559 nM,30 nM,
O=C(Nc1cccc(SC(F)(F)F)c1)Nc1ccc(Oc2ccnc3[nH]c(=O)[nH]c23)cc1F,1190 nM,4150 nM,7 nM,
O=C(Nc1cccc(C(F)(F)F)c1)Nc1ccc(Oc2ccnc3[nH]c(=O)[nH]c23)c2ccccc12,320 nM,1910 nM,6 nM,
Cn1c(=O)[nH]c2nccc(Oc3ccc(NC(=O)Nc4cc(C(F)(F)F)ccc4F)c4ccccc34)c21,490 nM,810 nM,17 nM,

SMILES,GI50 [1],IC50 [2],IC50 [3],Activity (WM1361)
CNC(=O)c1cc(Oc2ccc(NC(=O)Nc3ccc(Cl)c(C(F)(F)F)c3)cc2)ccn1,,,,inactive
O=C(Nc1ccc(F)c(F)c1)Nc1ccc(Oc2ccnc3[nH]c(=O)[nH]c23)c2ccccc12,5500 nM,> 100000 nM,220 nM,
COc1cc(NC(=O)Nc2ccc(Cl)c(C(F)(F)F)c2)ccc1Oc1ccnc2[nH]c(=O)[nH]c12,6200 nM,5500 nM,25 nM,
Cn1c(=O)[nH]c2nccc(Oc3ccc(NC(=O)Nc4ccc(Cl)c(C(F)(F)F)c4)c(F)c3)c21,100000 nM,21000 nM,10 nM,
Cc1c(NC(=O)Nc2ccc(Cl)c(C(F)(F)F)c2)ccc(Oc2ccnc3[nH]c(=O)[nH]c23)c1C,2000 nM,3900 nM,56 nM,
O=C(Nc1ccc(Cl)c(C(F)(F)F)c1)Nc1ccc(Oc2ccnc3[nH]c(=O)[nH]c23)cc1F,1530 nM,2170 nM,8 nM,
O=C(Nc1cccc(C(F)(F)F)c1)Nc1ccc(Oc2ccnc3[nH]c(=O)[nH]c23)cc1F,1610 nM,3450 nM,12 nM,
O=C(Cc1cccc(C(F)(F)F)c1)Nc1ccc(Oc2ccnc3[nH]c(=O)[nH]c23)c2ccccc12,,> 100000 nM,> 10000 nM,
Cn1c(=O)[nH]c2c(Oc3ccc(NC(=O)Nc4ccc(Cl)c(C(F)(F)F)c4)c4ccccc34)ccnc21,2300 nM,3140 nM,156 nM,
CSc1cc(Oc2ccnc3[nH]c(=O)[nH]c23)ccc1NC(=O)Nc1cc(C(F)(F)F)ccc1F,2600 nM,3060 nM,12 nM,
Cn1c(=O)[nH]c2nccc(Oc3ccc(NC(=O)Nc4cccc(C(C)(C)C)c4)c4ccccc34)c21,1130 nM,1060 nM,37 nM,
O=C(Nc1ccc(Oc2ccnc3[nH]c(=O)[nH]c23)c(F)c1)Nc1ccc(Cl)c(C(F)(F)F)c1,,34000 nM,47 nM,
O=C(Nc1ccc(Cl)c(C(F)(F)F)c1)Nc1ccc(Oc2ccnc3[nH]c(=O)[nH]c23)cc1Cl,2000 nM,1330 nM,23 nM,
Cn1c(=O)[nH]c2nccc(Oc3ccc(NC(=O)c4cccc(OC(F)(F)F)c4)c4ccccc34)c21,12000 nM,31000 nM,5200 nM,
COc1cc(NC(=O)Nc2cccc(C(F)(F)F)c2)ccc1Oc1ccnc2[nH]c(=O)[nH]c12,> 100000 nM,29400 nM,16 nM,
Cn1c(=O)[nH]c2nccc(Oc3ccc(NC(=O)Nc4cccc(C(F)(F)F)c4)c4ccccc34)c21,810 nM,600 nM,10 nM,
Cc1cc(Oc2ccnc3[nH]c(=O)[nH]c23)ccc1NC(=O)Nc1ccc(Cl)c(C(F)(F)F)c1,5900 nM,4720 nM,37 nM,
CS(=O)(=O)c1cc(Oc2ccnc3[nH]c(=O)[nH]c23)ccc1NC(=O)Nc1ccc(Cl)c(C(F)(F)F)c1,11900 nM,11000 nM,90 nM,
Cn1c(=O)[nH]c2c(Oc3ccc(NC(=O)Nc4cc(C(F)(F)F)ccc4F)c4ccccc34)ccnc21,730 nM,2000 nM,167 nM,
